We go through 95 compounds from ChEMBL document CHEMBL4513216, “Probing the Open Global Health Chemical Diversity Library for Multistage-Active Starting Points for Next-Generation Antimalarials” (ACS Infect Dis, 2020).

A short description of the data set: Toxicity liver stage against HepG2, at 10uM. Conditions: human, HepG2-A16-CD81EGFP cells; read-out: INHIBITION
On the set-up: test concentration 10 uM, cell line HepG2-A16-CD81EGFP. Format: cell-based. An outline of the steps:
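Uninfected HepG2-A16-CD81EGFP cells, 3 × 10^3 per well, 1536-well, plated on prespotted compound at 10 μM final, parasite-free screening media added to match infected plates; puromycin 10 μM positive, DMSO 0.5% negative; run in parallel with 48 h PbLuc assay at 37 °C, 5% CO2; viability by CellTiter-Glo luminescence, normalized to controls.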
For `O=C(CNC(=O)c1ccccc1F)NCc1ccccn1`, the cytotoxicity at 10 µM is -0.575%.
The value for `O=C(NC[C@H]1OC[C@@H](NCc2ccc(F)cc2)[C@@H]1O)N1CCOCC1` was 1.17%; that for `COC(=O)[C@@H]1Cc2ncn(C)c2CN1S(=O)(=O)Cc1ccccc1` was -0.861%.
For `Cn1nc(-c2ccccc2)cc1[C@H]1CN2CC[C@H]1C[C@@H]2CNS(C)(=O)=O` the value was 1.82%; for `O=C(Nc1ccccc1)[C@H]1O[C@H](CCN2CCCCC2)CC[C@@H]1O`, -1.36%.
Turning to `Cc1nc(C)c(CC(=O)NCc2ccc(F)cc2)s1`, the cytotoxicity at 10 µM worked out at 8.05%.
For `CC(C)C(=O)N1CCC2(CC1)NC(=O)[C@H]1CN(C(=O)N(C)C)C[C@H]12` the value was 3.03%.
For `Cc1ccsc1C(=O)N1CCCc2c(c(=O)n(C)n2C)C1` the value was 6.95%; for `CS(=O)(=O)N1CCCC12CCCN(S(=O)(=O)c1cccc(F)c1)C2` (stereo not given), 0.88%.
Turning to `CCc1cccc(NC(=O)N2CCn3cnc(COC)c3C2)c1`, the cytotoxicity at 10 µM amounted to 5.35%.
With `CNC(=O)CN1CCOCC2(CCCN(Cc3ccoc3)C2)C1` (stereo not given), the cytotoxicity at 10 µM amounted to 6.65%.
The value for `O=C(NC1CCCC1)C1Cc2nc(-c3ccsc3)sc2N1CC1CC1` (stereo not given) was 16.6%.
The value for `Cc1ccc(CN2C[C@@H](c3ccccc3)[C@@]3(CCNC3=O)C2)o1` was -119%; that for `COc1ccccc1C1SCC(=O)Nc2c1c(=O)[nH]n2C1CCCCC1` (stereo not given) was -1.2%.
The value for `CC(C)n1[nH]c(=O)c2c1NC(=O)CC2c1ccc(S(C)(=O)=O)cc1` (stereo not given) was -2.28%; that for `Cn1nc(CNC(=O)C2CCCC2)cc1C1CC1` was -0.265%.
As to `Cc1cc(C(F)(F)F)nn1C(C)C(=O)Nc1ccncc1` (stereo not given), the cytotoxicity at 10 µM amounted to 3.1%.
The value for `COc1cccc(S(=O)(=O)N2CCOC(C)(C(N)=O)C2)c1` (stereo not given) was 3.08%.
The value for `CN1CCC(c2cccc(NCc3ccncc3)n2)CC1` was 6.08%; that for `O=C1CN(C(=O)C2CN(c3ccccc3)CCO2)CCN1` (stereo not given) was 1.91%; that for `Cc1cc(-c2cnc(N3CCOCC3)nc2-c2cccnc2C)on1` was -21.4%.
The value for `CCN1CCCC(c2cc(Nc3cnccn3)nc(C)n2)C1` (stereo not given) was -12.9%.
Consider `Cc1ccc(CC(=O)N(C)CC2(O)CCCN(c3ccccn3)C2)s1` (stereo not given), for which the cytotoxicity at 10 µM is -14.1%.
The value for `O=C1Nc2ccccc2CC12CCCN2Cc1cccnc1` (stereo not given) was 7.27%; that for `CNC(=O)c1ccc(CN(C)C(=O)Nc2nnc(C(C)C)s2)cc1` was -14%.
For `CNC(=O)CNC(=O)Nc1ccc(F)c(Br)c1` the value was 7.92%; for `O=C1NCCCC1NC(=O)C1(c2cccc(Cl)c2)CCC1` (stereo not given), -2.09%.
For `Cc1cc(NCCC(=O)NC(C)C)nc(-c2ccncc2)n1` the value was -6.74%; for `O=C(NCc1cnn(-c2ccc(F)cc2F)c1)C1CCCO1` (stereo not given), 8.69%; for `CCCc1cc(NC2CCc3nc(C)nn3C2)n2ncnc2n1` (stereo not given), -10.4%.
For the compound `O=C(COc1ccc(-c2ccccc2)nc1)NCC1CC1`, the cytotoxicity at 10 µM was found to be 6.8%.
Take `CCc1cnc(CN(C)C2CCN(CCCS(=O)(=O)NC)C2)o1` (stereo not given): the cytotoxicity at 10 µM worked out at 7.82%.
For `O=C(c1nc(=O)[nH][nH]1)N1CCCCCC1` the value was 14.1%.
The value for `Cc1ccc(Cl)cc1S(=O)(=O)NCc1cnc(N(C)C)n1C` was 5.17%; that for `Cc1noc(C(C)NC(=O)[C@@H](C)NC(=O)OC(C)(C)C)n1` (stereo not given in full) was 5.81%; that for `CCN(C(=O)Nc1cc(C)on1)C(C)c1cccc(O)c1` (stereo not given) was 2.52%.
For `CN1CCOC(CNCc2c(Cl)nc3ccccn23)C1` (stereo not given) the value was -0.0638%; for `CCc1nc(CN2CCN(C(=O)c3csc(C(C)C)n3)CC2)no1`, 11.3%.
`Cc1n[nH]c(C2CN(Cc3csc(C4CCCC4)n3)CCO2)n1` (stereo not given): the cytotoxicity at 10 µM is 12.9%.
Regarding `CC(=O)NC(C)(C)c1noc(C2(C#N)CCCCC2)n1`, the cytotoxicity at 10 µM turned out to be 7.57%.
For `C=C(C)Cn1ccc2cc(OC)c(F)cc2c1=O` the value was 3.09%.
Consider `CSc1ccc(OC(C)C(=O)Nc2c(C)n[nH]c2C)cc1` (stereo not given), for which the cytotoxicity at 10 µM was 6.8%.
For `Cc1cc(C2CCCN(C(=O)c3c(C)noc3C)C2)n[nH]1` (stereo not given) the value was -6.63%.
The value for `CNC(=O)[C@@H]1C[C@H]2CN(Cc3ccc(C)o3)C[C@H]2N1C(C)=O` was -103%; that for `CCC[C@H]1CN(S(=O)(=O)c2ccccc2)C[C@@H]1N` was 1.35%; that for `N#Cc1ccc(N2CCC(c3nccn3Cc3cscn3)CC2)nc1` was -7.01%.
For `Cc1cc(C)nc(CN(C)C(=O)c2cccc(CCC(C)(C)O)c2)c1` the value was -3.25%.
Take `CCC1C=CCN1C(=O)c1cc(COc2ccccc2OC)[nH]n1` (stereo not given): the cytotoxicity at 10 µM turned out to be 2.93%.
The value for `CCC(=O)N1CCN(C(=O)Nc2cccc(C#N)c2)[C@H]2CS(=O)(=O)C[C@H]21` was -46%.
The value for `Cc1oc(-c2ccoc2)nc1CN1CCCCC1CCc1ccccc1` (stereo not given) was -1.48%; that for `CC1CCN(S(=O)(=O)c2ccc(C(=O)N3CCSCC3)cc2)CC1` was 9.54%; that for `CN(CCCc1cnn(C)c1)C(=O)C1COc2ccccc2C1` (stereo not given) was -5.91%.
The value for `CCc1cc(NCCc2ccc(O)cc2)n2nccc2n1` was -16.3%; that for `CNc1nc(C2CCCN2C(C)=O)nc2c1CCN(CC1CC1)C2` (stereo not given) was -0.361%.
Consider `COc1ccc(C)cc1CC(=O)NS(=O)(=O)c1ccc(C(N)=O)cc1`, for which the cytotoxicity at 10 µM was 8%.
For `CN(Cc1ccc(F)cc1)C(=O)Nc1cccnc1N1CCCC1` the value was -4.26%; for `Cn1cnc2c1CCN(Cc1csc(-c3ccc(F)cc3)n1)C2`, -4.78%; for `CC(C)CNC(=O)c1cccc(CN2CCc3c(ncn3C)C2)c1`, -6.98%.
The value for `CN1CCN(c2cc(CNC(=O)c3ccsc3)ccn2)CC1` was -7.27%; that for `Cc1cc2n(n1)CC(CNCc1ccc(N3CCOCC3)nc1)CN2` (stereo not given) was -15.3%.
The value for `Cc1cc(NC(=O)NCC(c2ccccc2)N2CCOCC2)n(C)n1` (stereo not given) was -11%.
In the case of `CCOc1ccc(C#N)cc1NCC(=O)NC1(C#N)CCCC1`, the cytotoxicity at 10 µM was -30.8%.
On to `CC(C)c1nc2c(n1C)CCN(CCCOc1ccc(C#N)cc1)C2`, for which the cytotoxicity at 10 µM is -12.8%.
The value for `Cc1ccc(NC2CCN(C(=O)c3ccc(C#N)cc3)CC2)nn1` was -4.28%; that for `Cc1cc(NS(=O)(=O)c2ccc(C(=O)O)cc2F)ccc1F` was -1.96%.
Turning to `CC(C)c1nc2n(n1)CC(NCc1nnc(C3CC3)o1)CC2` (stereo not given), the cytotoxicity at 10 µM was -11.6%.
The value for `CCCC(=O)N1CCN(CC(O)COCC)CC1` (stereo not given) was -20.6%; that for `COc1cc(C)ccc1OCC(=O)NS(=O)(=O)c1ccc(Br)s1` was -7.72%; that for `CC(=O)N(Cc1ncc(C)o1)C1CCN(Cc2sc(C)nc2C)C1` (stereo not given) was -19.8%.
For `CCc1nc(C2CCCN(C(=O)CC3CCOCC3)C2)no1` (stereo not given) the value was -15.3%; for `CCc1nc(CN2CCCN(CC(=O)Nc3cccnc3)CC2)no1`, -17.4%; for `COc1ccc(C(O)CNc2c(C#N)c(=O)n(C)c(=O)n2C)cc1` (stereo not given), -7.34%.
The value for `COc1ccc(C(C)NC(=O)NCCCn2cncn2)cc1F` (stereo not given) was 2.12%; that for `COc1ccc(CN(C)Cc2nc3c(cnn3C)c(=O)[nH]2)cc1OC` was 0.457%; that for `CC(C)(C)OC(=O)N1CCN(C(=O)c2sccc2C2CC2)CC1` was 2.38%.
As for `CCN(CCNC(=O)c1ccccc1Br)C1CC1`, the cytotoxicity at 10 µM was determined as 3.32%.
For `O=C(c1ccccn1)N1CCC2(CC1)COC(COCC1CCCC1)C2` (stereo not given), the cytotoxicity at 10 µM was -1.18%.
The value for `Cn1cc(C(=O)NCc2cn3c(n2)CN(CC2CCCC2)CC3)cn1` was 7.17%; that for `CN(Cc1cccnc1)[C@@H]1CN(C(=O)c2ccoc2)[C@@H]2CCCO[C@H]12` was -1.81%; that for `CCOCC1CN(Cc2cccnc2OC)Cc2cnn(C)c21` (stereo not given) was -1.6%.
For `O=C1CC(c2ccccc2)C2(CCN(Cc3nccs3)CC2)N1` (stereo not given) the value was 4.67%; for `Cc1ccc(CN2CCC[C@@H]3CN(C(=O)c4ccco4)C[C@@H]32)s1`, -1.05%.
The value for `Cc1cc(C(=O)N2CC[C@@H](N(C)C)[C@@H]2Cc2ccccc2)no1` was -0.567%; that for `Cc1ccc(CN2CCC3(CC2)CN(c2cnn(C)c2)C(=O)CO3)o1` was 2.96%.
Consider `COc1ccc(CN2C[C@@H]3CN(Cc4ccncc4)C[C@@H]3C2=O)cc1`, for which the cytotoxicity at 10 µM was -3.86%.
For the compound `CCCS(=O)(=O)N1C[C@@H]2CN(Cc3cccs3)CCO[C@@H]2C1`, the cytotoxicity at 10 µM is -145%.
Regarding `Cn1cccc1C(=O)N1CCC2(CCCN2c2ncccn2)CC1`, the cytotoxicity at 10 µM was determined as 6.07%.
`O=C(c1cccnc1)N1CCOC2(COCCN(c3cncnc3)C2)C1` (stereo not given): the cytotoxicity at 10 µM was found to be 4.53%.
For `CCc1ncnc2c1CCN(Cc1nccs1)CC2` the value was 6.56%; for `CN(C)c1ncc(-c2cc(C(=O)NCCC#N)n(CC3CC3)c2)cn1`, 1.29%; for `CN1C(=O)CCCC12CCCN(Cc1cccs1)C2` (stereo not given), -0.302%.
`Cc1ccsc1CNC1CCCc2c1cnn2C` (stereo not given): the cytotoxicity at 10 µM turned out to be 2.27%.
The value for `O=C(c1n[nH]c2c1CN(C1CCOCC1)CC2)N1CCCC1` was -2.39%.
For `CN(C)[C@@H]1CN(Cc2ccco2)C[C@@H]2CCCO[C@@H]21` the value was 2.75%; for `Cc1ccc(N2CC[C@@H]3CN(Cc4cccc(C)n4)C[C@@H]3C2)nn1`, 6.34%.
